# Screens as filed in PubChem BioAssay.
# TPT1 inh = blocks Candida albicans tRNA 2'-phosphotransferase | recombinant caTPT1, FP RNA substrate dephosphorylation | inhibition, % at 5 µM | 300,000 compounds, 0.81% hits | AID 1962;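 active means inhibition above the mean of all tested compounds plus 3 SD, set per screening campaign, cut at about 24% in these data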;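 further: plate controls were DMSO alone for no effect and ferristatin control at 100 nM for full effect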
# IDE cell inh = cellular human IDE inhibition; P14735; HEK cells, FAbetaB cleavage, fluorescence polarization; inhibition, % at 5.59 µM; 320,000 compounds, 0.41% hits; AID 434962;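 active means percent inhibition above the average of all tested compounds plus 3 SD, set per screening campaign, cut at about 16% in these data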;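 further: IDE supplied by intact live HEK cells; FP after avidin binding of uncleaved biotin substrate so inhibition keeps polarization high; 0% = DMSO wells and 100% = 60 µM reference IDE inhibitor Ii1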
# Target sequence (P14735 whole entry, looked up): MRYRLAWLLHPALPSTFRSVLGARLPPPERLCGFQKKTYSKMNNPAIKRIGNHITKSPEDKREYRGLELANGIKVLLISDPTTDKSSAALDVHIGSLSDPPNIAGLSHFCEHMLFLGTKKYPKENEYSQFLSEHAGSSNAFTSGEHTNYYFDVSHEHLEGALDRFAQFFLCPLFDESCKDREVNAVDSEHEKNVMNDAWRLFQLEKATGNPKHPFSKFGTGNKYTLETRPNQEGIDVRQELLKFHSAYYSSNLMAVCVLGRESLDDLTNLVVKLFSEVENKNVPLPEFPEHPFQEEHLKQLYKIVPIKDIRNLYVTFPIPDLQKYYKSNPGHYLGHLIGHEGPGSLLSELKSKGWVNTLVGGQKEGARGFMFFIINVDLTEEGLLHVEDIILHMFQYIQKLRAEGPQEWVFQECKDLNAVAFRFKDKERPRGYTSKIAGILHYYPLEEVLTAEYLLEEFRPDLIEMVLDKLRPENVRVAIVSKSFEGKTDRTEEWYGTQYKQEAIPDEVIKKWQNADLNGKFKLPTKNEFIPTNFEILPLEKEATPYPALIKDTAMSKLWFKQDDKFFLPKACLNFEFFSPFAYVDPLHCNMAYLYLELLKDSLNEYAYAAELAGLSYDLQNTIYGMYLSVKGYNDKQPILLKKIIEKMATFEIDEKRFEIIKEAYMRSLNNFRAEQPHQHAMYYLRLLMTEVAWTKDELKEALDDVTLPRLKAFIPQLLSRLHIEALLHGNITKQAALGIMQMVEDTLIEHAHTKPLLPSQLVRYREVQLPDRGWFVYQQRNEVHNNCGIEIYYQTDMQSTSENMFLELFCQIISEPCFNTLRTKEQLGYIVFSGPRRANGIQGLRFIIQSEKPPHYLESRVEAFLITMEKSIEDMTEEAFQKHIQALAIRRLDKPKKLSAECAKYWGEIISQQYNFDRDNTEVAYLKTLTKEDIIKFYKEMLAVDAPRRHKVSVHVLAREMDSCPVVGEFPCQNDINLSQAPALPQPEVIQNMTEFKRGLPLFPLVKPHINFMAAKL
# HNF4A DNA FP = change in binding of human HNF4 alpha to DNA; HNF4a-FITC DNA binding, fluorescence polarization, 1 h; activity change, % at 10 µM; AID 1224865; 360,000 compounds, 0.3% hits; in the data active means activity change above about 30%, passing the limit was not always enough
# Rpn11 block = inhibitors of human proteasome Rpn11. AID 588493. 360,000 compounds, 0.59% hits. O00487. inhibition, % at 20 µM. human 26S proteasome, Ub4-pepOG fluorescence polarization; 20S core pre-blocked with epoxomicin;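 active means inhibition at 20 µM, scaled to each plate's controls, above about 33%, limit read from the data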
# CSN inh = CSN deneddylation inhibition | Q92905 | Purified CSN, SCF-Nedd8-OG deneddylation, fluorescence polarization | inhibition, % at 12.5 µM | 360,000 compounds, 0.38% hits | AID 651999;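 active means pattern-corrected inhibition above about 35%, with an unprinted fluorescence ratio check between 0.5 and 1.5, limit read from the data, passing the limit was not always enough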;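 further: 0% = enzyme with substrate and 100% = substrate without enzyme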
#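 Schedule: reaction 90 min, room temperature / Assay system: HEK293T-derived human Csn5 enzyme / Input: Csn5 at 0.24 nM final / Measure: inhibition of Csn5 cleavage, % / Control set: substrate-only high control, full reaction low control / Technique: fluorescence polarization of the substrate / Buffer or medium: Tris/NaCl/DTT buffer, pH 7.5 / Reagent: SCFSkp2-Nedd8OG substrate at 10 nM final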
# IDE act = IDE (human) activation, cell-based. P14735. HEK cells, FAbeta-B cleavage, fluorescence polarization; 0% vehicle, 100% cell-free pure enzyme wells. activation, % at 5.96 µM. 340,000 compounds, 0.073% hits;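 active means activation above the mean of all tested compounds plus 3 SD, set per screening campaign, cut at about 17% in these data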
# Rpn11 confirm = Rpn11 inhibition confirmation, single concentration; shares compounds with Rpn11 block; purified human 26S proteasome, Ub4-pepOG fluorescence polarization; proteasome pretreated with epoxomicin; inhibition, % at 20 µM; 1,900 compounds, 29% hits; AID 602318
# MMP-2 inh = MMP-2 (human) inhibition counter-screen. shares compounds with Rpn11 block. AID 602330. 1,900 compounds, 4% hits. recombinant MMP-2, FRET peptide cleavage fluorescence. inhibition, % at 20 µM;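 further: human MMP-2 activated beforehand with APMA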
# Thrombin inh = thrombin (bovine) inhibition counter-screen | shares compounds with Rpn11 block | 1,900 compounds, 13% hits | inhibition, % at 20 µM | bovine thrombin cleavage of Ub4-pepOG, fluorescence polarization;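 active means mean inhibition at least 40% at 20 µM, or signal 3 deviations below plate average, so some actives read negative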;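 further: plate controls were thrombin with DMSO for no effect and buffer wells lacking thrombin for full effect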
# An asterisk follows results filed as active; / = not tested or not shown. Rows were chosen to be rich in hits. Some 1.7% of all compounds tested hit in one or more screens of this group. Unless noted, no stated cut-off is given here; in the data, active means inhibition above about 40%; inactive means the rest.
SMILES,TPT1 inh,IDE cell inh,HNF4A DNA FP,Rpn11 block,CSN inh,IDE act,Rpn11 confirm,MMP-2 inh,Thrombin inh
O=C(NCCC(=O)N1CCC2(CC1)NCCc1[nH]cnc12)c1cccc(Cl)c1,-2,-2,2,-7,2,4,/,/,/
CC1CN(S(=O)(=O)c2ccc(C(=O)Nc3nccs3)cc2)CC(C)O1 (stereo not given),1,3,-16,-6,-1,5,/,/,/
O=C(CCN1C(=O)c2ccccc2C1=O)Oc1ccc2ccccc2c1,0,8,2,-2,-4,2,/,/,/
O=C(N/N=C/c1cc(Cl)cc([N+](=O)[O-])c1O)c1ccccc1NS(=O)(=O)c1cccs1,1,0,9,41*,-3,0,129*,-20,-1
CSc1nnc(N2C(=O)C(O)=C(C(=O)c3ccco3)C2c2ccc(F)cc2)s1 (stereo not given),-4,15,-27,-41,0,-1,/,/,/
FC(F)(F)c1cccc(NC(=S)Nc2ccc(Cl)c(Cl)c2)c1,1,11,5,37*,1,/,-8,21,-24
O=C(CSc1n[nH]c(=O)n1Cc1ccco1)Nc1ccccc1,2,-1,0,-4,-2,/,/,/,/
CN(C(=S)SCc1ccccc1)C1CCS(=O)(=O)C1 (stereo not given),-4,0,-3,2,-3,6,/,/,/
CC(=O)c1ccc(N2C(=O)CC(N3CCN(S(=O)(=O)c4ccc(C)c(C)c4)CC3)C2=O)cc1 (stereo not given),/,-1,-4,2,4,3,/,/,/
CCOc1ccc(NC(=O)c2ccc(NC(=O)c3cn4c5c(c(N6CCN(C)CC6)c(F)cc5c3=O)OCC4C)cc2)cc1 (stereo not given),-1,7,10,46*,1,0,-2,-11,0
C=CCN(C(=O)CSc1nnnn1C)c1nc(-c2ccccc2)cs1,/,/,-2,-8,1,-12,/,/,/
CCCC(C)C(=O)Nc1ccc(Cl)cn1 (stereo not given),-2,2,2,33*,5,5,-4,-53,-6
O=c1c2c3nc4ccccc4nc3n(-c3ccc4c(c3)OCCO4)c2ncn1C1CCCC1,1,-2,16,128*,1,5,-2,-13,-18
Cc1ccc(SCCc2cc[n+](CC(=O)c3ccccc3)cc2)cc1,2,-1,1,38*,14,-3,2,-7,-9
O=C(CSc1nc(Nc2ccccc2)nc(N2CCOCC2)n1)Nc1ccc([N+](=O)[O-])cc1,-5,6,3,-13,-2,3,/,/,/
CO/C([O-])=N/c1c[n+](-c2ccc(Cl)cc2)no1,-2,-3,7,84*,-2,3,-9,23,-2
CCOC(=O)C(N=Nc1nn[nH]n1)C(C)=O (stereo not given),/,/,-2,1,-1,/,/,/,/
C=CCNC(=O)c1ccc(Cn2c(=S)[nH]c3cc4c(cc3c2=O)OCO4)cc1,7,4,16,148*,56*,-5,154*,41*,-18
O=C(OCC(=O)N1CCCCCC1)c1ccc([N+](=O)[O-])cc1Cl,-1,-1,-2,0,0,5,/,/,/
C/C(=N\NC(=O)C(=O)Nc1ccc(C)c(Cl)c1)c1ccncc1,1,4,-2,90*,15,-1,1,-36,-41
COc1ccc(/C(C)=N/NC(=O)c2nnn(-c3nonc3N)c2-c2ccccc2)cc1,-1,0,8,80*,8,0,93*,0,-11
CCOc1ccc(C(=O)CCC(=O)N2CCC(C(=O)OC)CC2)cc1,11,5,19,48*,12,4,37,5,21
CCOc1cc(/C=C2\SC(N)=NC2=O)ccc1O,10,8,6,43*,13,0,22,7,12
O=C(/C=C/c1ccccc1Cl)Nc1ccc2c(c1)C(=O)NC2=O,6,0,3,54*,25,3,57*,22,-24
C[C@H]1CN([C@@H](C)CO)C(=O)CCCn2nncc2CO[C@H]1CN(C)C(=O)NC1CCCCC1,/,/,0,4,0,/,/,/,/
SMILES,TPT1 inh,IDE cell inh,HNF4A DNA FP,Rpn11 block,CSN inh,IDE act,Rpn11 confirm,MMP-2 inh,Thrombin inh
CCc1ccc(/C=C2/SC(=S)N(CCC(=O)Nc3ccc(C(=O)O)cc3)C2=O)cc1,3,4,23,114*,9,-6,43*,4,33
Cc1cc(C)c2cc3c(N)c(C(=O)Nc4c(C)[nH]c(=O)[nH]c4=O)sc3nc2c1,48*,2,5,46*,0,-2,122*,-29,13
O=C(C1CCCN(S(=O)(=O)c2cc(Cl)ccc2Cl)C1)N1CCOCC1 (stereo not given),1,-1,1,-6,-1,1,/,/,/
CCNC(=S)NNC(=O)c1cccc(Br)c1,-3,2,1,28*,-3,7,-1,9,-7
O=C(N/N=C/c1ccc(Cl)cc1Cl)c1ccncc1,3,3,0,-1,9,-4,/,/,/
COc1ccc(CCNC(=O)c2cc(C3CC3)nc3c2cnn3C(C)C)cc1,/,-3,1,0,-6,1,/,/,/
COc1ccc(C2=NN(C(C#N)c3ccc(OC)c(OC)c3)C(c3ccccc3)C2)cc1 (stereo not given),11,0,2,66*,8,5,25,19,17
O=C(Cc1cccnc1)N[C@@H]1CC[C@H](CCn2cc(Cc3ccccc3)nn2)O[C@@H]1CO,/,/,-2,/,0,/,/,/,/
Cn1cccc1/C=C1\SC(=O)N(c2ccc(O)cc2)C1=O,2,-1,-5,6,26,-4,/,/,/
CN(C)Cc1c(C(=O)N/N=C/C2CC=CCC2)nnn1-c1nonc1N (stereo not given),0,4,1,0,0,7,/,/,/
Cc1ccc(NC(=O)CCNS(=O)(=O)c2ccc(Br)cc2)cc1S(=O)(=O)N1CCOCC1,-2,-1,3,-7,4,-5,/,/,/
